# The source made the active and inactive calls. The calls are words filed in the database; no cut-off is given here.
# Key:
# [1] = Half life in Sprague-Dawley rat at 1 mg/kg, iv measured up to 8 hrs post dosing; format: ADME, organism-based; conditions: in vivo
# Summary of the method: (§1)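 Male Sprague-Dawley rats, 8 weeks old, fasted overnight; iv dosing from a 1 mg/mL solution in 5% DMSO/40% PEG400/55% saline. Jugular-vein blood (~0.2 mL, heparinised) taken at 1, 5, 15, 30 min and 1, 2, 4, 6, 8 h; plasma held at -80 °C until analysis; n=3.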
# [2] = system: Mast/stem cell growth factor receptor Kit (Homo sapiens), P10721 [T670I]; test: Inhibition of TEL-fused cKIT T670I mutant (unknown origin) expressed in mouse BA/F3 cells assessed as cell growth inhibition after 72 hrs by cell titer-glo assay; format: cell-based
# Summary of the method: (§2)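 Cells seeded at 3000 per well and exposed to serial compound dilutions for 72 h. Viability read by CellTiter-Glo luminescence and normalised to DMSO controls; mean of three independent measurements. BaF3 lines kept IL-3-free in RPMI 1640/10% FBS after retroviral transduction and puromycin selection. GIST lines grown in DMEM/10% FBS.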
# [3] = system: Mast/stem cell growth factor receptor Kit (Homo sapiens), P10721 [V559D,V654A]; test: Inhibition of TEL-fused cKIT V559D/V654A double mutant (unknown origin) expressed in mouse BA/F3 cells assessed as cell growth inhibition after 72 hrs by cell titer-glo assay; format: cell-based; summary of the method: as §2
# [4] = molecular target: T1, Mast/stem cell growth factor receptor Kit (Homo sapiens, UniProt P10721); test: Inhibition of wild type cKIT in human GIST-T1 cells assessed as cell growth inhibition after 72 hrs by cell titer-glo assay; format: cell-based
# Summary of the method: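 GIST-T1 cells (cKIT wt) grown in DMEM with 10% FBS and 1% penicillin/streptomycin at 37 °C, 5% CO2. Viability read by CellTiter-Glo luminescence and normalized to DMSO controls. GI50 taken from the mean of three independent measurements.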
# [5] = system: Mast/stem cell growth factor receptor Kit (Homo sapiens), P10721 [T670I]; test: Ratio of Imatinib IC50 to compound IC50 for cKIT T670I mutant in human in GIST-5R cells; format: cell-based
# [6] = molecular target: Cyclin-dependent kinase-like 3 (Homo sapiens) (UniProt Q8IVW4); test: Inhibition of partial length human CDKL3 expressed in bacterial expression system assessed as activity remaining at 1 uM by kinome scan assay
# [7] = molecular target: Vascular endothelial growth factor receptor 3 (Homo sapiens) (UniProt P35916); test: Inhibition of partial length human FLT4 expressed in bacterial expression system assessed as activity remaining at 1 uM by kinome scan assay
# [8] = molecular target: Serine/threonine-protein kinase 10 (Homo sapiens) (UniProt O94804); test: Inhibition of partial length human LOK expressed in bacterial expression system assessed as activity remaining at 1 uM by kinome scan assay
# [9] = molecular target: Platelet-derived growth factor receptor beta (Homo sapiens) (UniProt P09619); test: Inhibition of partial length human PDGFRbeta expressed in bacterial expression system assessed as activity remaining at 1 uM by kinome scan assay
# [10] = molecular target: T1, Mast/stem cell growth factor receptor Kit; test: Inhibition of wild type cKIT autophosphorylation at Y703 in human GIST-T1 cells at 100 nM after 1 hr by Western blot analysis; format: cell-based
# Summary of the method: (§3)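 GIST-T1 or GIST-5R cells in DMEM with 10% FBS were treated with serially diluted compound for 1 h. Cells were then lysed and analysed by western blotting.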
# [11] = molecular target: T1, Mast/stem cell growth factor receptor Kit; test: Inhibition of wild type cKIT autophosphorylation at Y719 in human GIST-T1 cells at 100 nM after 1 hr by Western blot analysis; format: cell-based; summary of the method: as §3
# [12] = molecular target: T1, Mast/stem cell growth factor receptor Kit; test: Inhibition of wild type cKIT autophosphorylation at Y823 in human GIST-T1 cells at 100 nM after 1 hr by Western blot analysis; format: cell-based; summary of the method: as §3
# [13] = molecular target: T1, Mast/stem cell growth factor receptor Kit; test: Inhibition of wild type cKIT in human GIST-T1 cells assessed as downregulation of AKT phosphorylation at S473 after 1 hr by Western blot analysis; format: cell-based
# Summary of the method: (§4)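 GIST-T1 cells in DMEM with 10% FBS were exposed to serially diluted compound for 1 h, then lysed. Lysates were analysed by western blot with phospho-specific antibodies against AKT (Ser473), ERK1/2 (Thr202/Tyr204) and S6 ribosomal protein (Ser235/236), each alongside its total protein.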
# [14] = molecular target: T1, Mast/stem cell growth factor receptor Kit; test: Inhibition of wild type cKIT in human GIST-T1 cells assessed as downregulation of ERK phosphorylation at T202//204 after 1 hr by Western blot analysis; format: cell-based; summary of the method: as §4
# [15] = molecular target: Mast/stem cell growth factor receptor Kit (Homo sapiens, UniProt P10721, T670I); test: Inhibition of cKIT T670I mutant in human GIST-5R cells assessed as downregulation of S6 phosphorylation at S235/236 after 1 hr by Western blot analysis; format: cell-based; summary of the method: as §3
# [16] = species on record: Homo sapiens; test: Induction of apoptosis in human GIST5R cells assessed as increase in cleaved PARP levels after at 30 nM 24 hrs by Western blot analysis; format: functional, cell-based
# Summary of the method: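 GIST-T1 or GIST-5R cells in DMEM with 10% FBS were exposed to serially diluted compound for 24 h. Apoptosis was assessed by western blot with PARP and GAPDH antibodies.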
# [17] = AUC (0 to infinity) in Sprague-Dawley rat at 1 mg/kg, iv measured up to 8 hrs post dosing; format: ADME, organism-based; parameters: dose 1 mg/kg, route intravenous, time infinity; conditions: in vivo; summary of the method: as §1
# [18] = Apparent volume of distribution in Sprague-Dawley rat at 1 mg/kg, iv measured up to 8 hrs post dosing; format: ADME, organism-based; conditions: in vivo, read-out: Vz; summary of the method: as §1
# [19] = Solubility of the compound in PBS buffer at pH 7.4; format: physicochemical
# Summary of the method: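 Solubility measured in PBS pH 7.4 and in pure water, reported as µg/mL.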
# [20] = system: BaF3; test: Antitumor activity against TEL-fused cKIT T670I mutant expressing mouse BA/F3 cells allografted in nu/nu mouse assessed as tumor growth inhibition at 50 mg/kg/day, ip administered daily for 10 days; format: functional; conditions: 240 h, read-out: TGI
# Summary of the method: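 Female nu/nu mice, 5 weeks old at purchase, given 1 million BaF3-TEL-cKIT-T670I cells in PBS/Matrigel 1:1 subcutaneously on the right flank. At tumour volume 200–400 mm3, randomised into groups of 7 and dosed IP daily for 10 days (25, 50, 100 mg/kg/d or vehicle: 0.5% methylcellulose/0.4% Tween80 in water). Tumour volume (W2×L/2) and body weight recorded daily.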
# [21] = system: BaF3; test: Antiproliferative against mouse BA/F3 cells harboring TEL-fused cKIT T670I mutant allografted in nu/nu mouse assessed as tumor growth inhibition at 25 to 100 mg/kg, ip administered daily for 10 days by Ki-67 staining based microscopic analysis; format: functional, organism-based
# Summary of the method: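 Tumours from BaF3-TEL-cKIT-T670I subcutaneous xenografts in nu/nu mice after 10 days of daily IP dosing (25–100 mg/kg/d). Sections underwent citrate pH 6.0 microwave antigen retrieval and casein block, then anti-Ki-67 mouse mAb 1:50 overnight at 4 °C. Detection with DAB and haematoxylin counterstain.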
# [22] = molecular target: T1, Mast/stem cell growth factor receptor Kit; test: Ratio of sunitinib IC50 to compound IC50 for TEL-fused cKIT (unknown origin) expressed in mouse BA/F3 cells; format: cell-based
# [23] = molecular target: T1, Mast/stem cell growth factor receptor Kit; test: Ratio of imatinib IC50 to compound IC50 for TEL-fused cKIT (unknown origin) expressed in mouse BA/F3 cells; format: cell-based
# [24] = molecular target: T1, Mast/stem cell growth factor receptor Kit; test: Inhibition of partial length human cKIT expressed in bacterial expression system assessed as activity remaining at 1 uM by kinome scan assay
# T1 sequence (P10721 whole entry): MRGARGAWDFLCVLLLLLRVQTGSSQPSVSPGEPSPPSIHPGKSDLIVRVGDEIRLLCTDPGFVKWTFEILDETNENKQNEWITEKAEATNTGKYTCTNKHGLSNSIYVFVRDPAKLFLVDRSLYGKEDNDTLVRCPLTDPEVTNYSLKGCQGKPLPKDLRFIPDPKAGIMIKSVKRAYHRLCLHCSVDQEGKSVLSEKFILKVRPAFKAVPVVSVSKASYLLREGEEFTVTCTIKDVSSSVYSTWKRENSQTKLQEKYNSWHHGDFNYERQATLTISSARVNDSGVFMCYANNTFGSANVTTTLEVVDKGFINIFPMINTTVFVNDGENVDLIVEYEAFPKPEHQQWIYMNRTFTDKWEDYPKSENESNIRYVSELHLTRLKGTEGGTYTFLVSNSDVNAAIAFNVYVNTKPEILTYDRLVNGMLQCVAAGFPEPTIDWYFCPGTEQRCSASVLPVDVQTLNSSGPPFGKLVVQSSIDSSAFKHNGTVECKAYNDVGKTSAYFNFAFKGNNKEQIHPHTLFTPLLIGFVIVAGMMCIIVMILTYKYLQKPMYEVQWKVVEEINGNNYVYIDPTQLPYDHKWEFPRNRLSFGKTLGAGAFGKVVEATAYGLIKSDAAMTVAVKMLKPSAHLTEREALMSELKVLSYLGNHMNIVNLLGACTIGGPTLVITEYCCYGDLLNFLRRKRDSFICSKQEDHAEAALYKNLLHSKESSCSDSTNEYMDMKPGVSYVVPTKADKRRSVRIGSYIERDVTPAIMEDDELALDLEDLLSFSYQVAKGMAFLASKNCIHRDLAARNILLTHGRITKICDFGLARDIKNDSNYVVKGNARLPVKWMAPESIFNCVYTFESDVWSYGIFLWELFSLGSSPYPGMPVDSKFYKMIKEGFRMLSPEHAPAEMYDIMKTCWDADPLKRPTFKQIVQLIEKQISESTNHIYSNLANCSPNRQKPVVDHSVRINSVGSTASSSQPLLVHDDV
# Chain of Mast/stem cell growth factor receptor Kit (Homo sapiens), P10721 [T670I] (P10721 whole entry T670I, the tested form may be a part): as the sequence (P10721 whole entry) above, with T670I counted along it
# Chain of Vascular endothelial growth factor receptor 3 (Homo sapiens) (P35916 whole entry): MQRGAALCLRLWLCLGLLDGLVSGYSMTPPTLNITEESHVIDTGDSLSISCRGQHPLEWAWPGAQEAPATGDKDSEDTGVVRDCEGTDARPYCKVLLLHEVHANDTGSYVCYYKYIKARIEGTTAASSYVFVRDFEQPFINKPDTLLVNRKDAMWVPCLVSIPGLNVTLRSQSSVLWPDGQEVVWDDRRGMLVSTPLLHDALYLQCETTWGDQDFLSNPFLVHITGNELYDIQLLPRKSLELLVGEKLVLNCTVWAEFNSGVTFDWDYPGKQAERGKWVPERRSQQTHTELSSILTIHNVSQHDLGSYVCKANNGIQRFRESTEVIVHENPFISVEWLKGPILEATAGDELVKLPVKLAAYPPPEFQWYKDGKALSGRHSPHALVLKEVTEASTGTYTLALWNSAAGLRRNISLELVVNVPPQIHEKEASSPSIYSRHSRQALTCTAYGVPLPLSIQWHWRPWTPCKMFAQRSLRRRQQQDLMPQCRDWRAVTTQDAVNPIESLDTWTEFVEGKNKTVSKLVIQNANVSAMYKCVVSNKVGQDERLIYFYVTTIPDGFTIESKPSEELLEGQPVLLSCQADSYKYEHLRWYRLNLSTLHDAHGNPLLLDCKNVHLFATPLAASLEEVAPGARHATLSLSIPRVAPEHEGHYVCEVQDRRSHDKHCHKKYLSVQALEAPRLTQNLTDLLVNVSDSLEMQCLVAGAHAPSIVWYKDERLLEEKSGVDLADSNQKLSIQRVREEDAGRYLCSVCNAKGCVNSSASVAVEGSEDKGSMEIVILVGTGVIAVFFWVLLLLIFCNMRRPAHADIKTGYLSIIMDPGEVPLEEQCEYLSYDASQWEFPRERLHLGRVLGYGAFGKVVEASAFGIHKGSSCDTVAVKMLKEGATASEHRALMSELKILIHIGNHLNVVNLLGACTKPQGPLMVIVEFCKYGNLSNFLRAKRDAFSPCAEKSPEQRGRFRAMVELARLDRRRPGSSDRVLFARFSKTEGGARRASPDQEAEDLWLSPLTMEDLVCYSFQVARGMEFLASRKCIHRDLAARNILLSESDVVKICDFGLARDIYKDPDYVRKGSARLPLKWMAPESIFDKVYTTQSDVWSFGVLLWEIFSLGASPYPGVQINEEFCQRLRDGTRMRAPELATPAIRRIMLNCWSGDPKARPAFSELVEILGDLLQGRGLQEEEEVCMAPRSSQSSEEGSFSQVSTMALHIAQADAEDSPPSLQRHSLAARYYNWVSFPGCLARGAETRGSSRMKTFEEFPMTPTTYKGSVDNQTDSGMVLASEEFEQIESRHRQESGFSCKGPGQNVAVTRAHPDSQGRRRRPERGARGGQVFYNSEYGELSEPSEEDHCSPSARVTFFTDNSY
# Chain of Mast/stem cell growth factor receptor Kit (Homo sapiens, UniProt P10721, T670I) (P10721 26-976 T670I limits assumed): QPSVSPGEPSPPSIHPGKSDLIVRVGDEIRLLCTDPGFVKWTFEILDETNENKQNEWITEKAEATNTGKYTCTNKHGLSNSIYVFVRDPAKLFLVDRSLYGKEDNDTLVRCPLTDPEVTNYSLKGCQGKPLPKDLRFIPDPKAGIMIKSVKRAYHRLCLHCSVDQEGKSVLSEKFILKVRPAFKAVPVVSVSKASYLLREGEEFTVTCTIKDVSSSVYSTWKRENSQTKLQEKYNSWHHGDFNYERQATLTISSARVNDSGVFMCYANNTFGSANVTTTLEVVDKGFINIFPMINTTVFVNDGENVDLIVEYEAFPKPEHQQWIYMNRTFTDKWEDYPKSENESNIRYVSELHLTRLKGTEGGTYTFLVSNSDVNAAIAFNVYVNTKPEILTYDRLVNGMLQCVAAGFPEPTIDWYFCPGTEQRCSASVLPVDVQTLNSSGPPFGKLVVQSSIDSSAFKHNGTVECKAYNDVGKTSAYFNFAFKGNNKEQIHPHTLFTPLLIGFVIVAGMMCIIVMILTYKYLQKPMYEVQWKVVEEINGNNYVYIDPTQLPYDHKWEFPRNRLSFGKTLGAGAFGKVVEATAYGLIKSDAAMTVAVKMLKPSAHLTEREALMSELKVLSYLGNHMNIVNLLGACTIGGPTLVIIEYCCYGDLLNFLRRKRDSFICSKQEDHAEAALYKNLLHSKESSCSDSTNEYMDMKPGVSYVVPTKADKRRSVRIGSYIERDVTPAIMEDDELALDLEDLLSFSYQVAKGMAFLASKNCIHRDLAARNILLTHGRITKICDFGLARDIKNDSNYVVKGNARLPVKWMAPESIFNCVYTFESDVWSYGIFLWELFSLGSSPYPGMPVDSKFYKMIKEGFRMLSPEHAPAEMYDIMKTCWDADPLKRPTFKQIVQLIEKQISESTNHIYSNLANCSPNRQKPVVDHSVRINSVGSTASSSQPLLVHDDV
# Chain of Platelet-derived growth factor receptor beta (Homo sapiens) (P09619 whole entry): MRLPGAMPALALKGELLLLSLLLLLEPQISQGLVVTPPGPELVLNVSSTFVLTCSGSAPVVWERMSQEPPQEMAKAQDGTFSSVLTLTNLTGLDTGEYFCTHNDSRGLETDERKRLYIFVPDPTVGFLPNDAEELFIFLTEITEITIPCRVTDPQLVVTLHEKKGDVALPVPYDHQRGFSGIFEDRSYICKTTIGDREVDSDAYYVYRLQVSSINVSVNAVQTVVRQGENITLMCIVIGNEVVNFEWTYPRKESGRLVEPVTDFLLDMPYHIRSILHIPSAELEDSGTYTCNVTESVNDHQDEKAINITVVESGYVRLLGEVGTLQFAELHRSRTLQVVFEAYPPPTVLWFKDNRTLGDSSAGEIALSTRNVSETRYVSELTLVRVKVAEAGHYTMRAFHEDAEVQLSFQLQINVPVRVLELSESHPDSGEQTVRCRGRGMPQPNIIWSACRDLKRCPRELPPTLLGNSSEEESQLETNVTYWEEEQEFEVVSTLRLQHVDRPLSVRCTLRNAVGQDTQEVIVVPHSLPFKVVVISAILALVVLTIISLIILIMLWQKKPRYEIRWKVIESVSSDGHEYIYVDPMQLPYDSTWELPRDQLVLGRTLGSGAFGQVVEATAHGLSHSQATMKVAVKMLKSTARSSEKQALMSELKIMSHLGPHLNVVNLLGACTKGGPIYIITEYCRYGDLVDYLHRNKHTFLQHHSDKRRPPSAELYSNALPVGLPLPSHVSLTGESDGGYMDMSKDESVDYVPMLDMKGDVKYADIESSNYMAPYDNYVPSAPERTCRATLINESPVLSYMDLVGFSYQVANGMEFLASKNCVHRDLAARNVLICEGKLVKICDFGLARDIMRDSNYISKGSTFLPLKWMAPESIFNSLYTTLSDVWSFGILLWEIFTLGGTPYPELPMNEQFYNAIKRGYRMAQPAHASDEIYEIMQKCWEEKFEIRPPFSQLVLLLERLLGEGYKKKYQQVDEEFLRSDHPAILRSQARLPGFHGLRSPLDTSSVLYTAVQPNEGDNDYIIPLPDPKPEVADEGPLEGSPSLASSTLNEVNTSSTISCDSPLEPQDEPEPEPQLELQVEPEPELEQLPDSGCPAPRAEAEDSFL
# Chain of Mast/stem cell growth factor receptor Kit (Homo sapiens), P10721 [V559D,V654A] (P10721 whole entry V559D/V654A, the tested form may be a part): as the sequence (P10721 whole entry) above, with V559D, V654A counted along it
# Chain of Cyclin-dependent kinase-like 3 (Homo sapiens) (Q8IVW4 whole entry, looked up): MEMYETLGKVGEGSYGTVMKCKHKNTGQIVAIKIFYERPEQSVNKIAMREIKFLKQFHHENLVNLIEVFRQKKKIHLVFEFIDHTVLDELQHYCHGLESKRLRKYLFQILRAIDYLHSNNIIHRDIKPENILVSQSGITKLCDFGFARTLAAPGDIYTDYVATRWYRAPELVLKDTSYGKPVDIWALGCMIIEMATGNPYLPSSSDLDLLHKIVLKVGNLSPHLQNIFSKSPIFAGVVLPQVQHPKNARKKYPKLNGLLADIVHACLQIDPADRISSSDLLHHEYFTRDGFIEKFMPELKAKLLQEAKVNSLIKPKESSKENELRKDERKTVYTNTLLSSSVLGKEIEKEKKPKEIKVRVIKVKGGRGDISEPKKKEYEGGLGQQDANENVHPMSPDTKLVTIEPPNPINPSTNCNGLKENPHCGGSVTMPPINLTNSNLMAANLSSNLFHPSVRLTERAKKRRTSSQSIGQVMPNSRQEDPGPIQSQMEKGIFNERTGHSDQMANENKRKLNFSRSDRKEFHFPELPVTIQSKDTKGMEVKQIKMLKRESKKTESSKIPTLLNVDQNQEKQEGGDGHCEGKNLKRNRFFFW
compound,measurement,setting,value
CCC(=O)NCC1CCN(c2ccc(NC(=O)Nc3cccc(Oc4ccnc5cc(OC)c(OC)cc45)c3)cc2C(F)(F)F)CC1,half-life,[1],2.04 h
same,GI50,[2],63 nM
same,GI50,[3],360 nM
same,GI50,[4],4 nM
same,Ratio IC50,[5],300
same,Activity,[6],0.3%
same,Activity,[7],0%
same,Activity,[8],0.35%
same,Activity,[9],0%
same,inhibition,[10],Active
same,inhibition,[11],Active
same,inhibition,[12],Active
same,EC50,[13],< 100 nM
same,EC50,[14],< 100 nM
same,EC50,[15],< 100 nM
same,Activity,[16],Active
same,AUC,[17],385 ng·h/mL
same,Vd,[18],7.91 L/kg
same,solubility,[19],35 µM
same,inhibition in vivo at 50 mg/kg/day,[20],37.1%
same,TGI,[21],Active
same,Ratio IC50,[22],2
same,Ratio IC50,[23],10
same,Activity,[24],< 1%
